How the values were obtained:
[1] = target: T1, Prostaglandin G/H synthase 1 (Homo sapiens, UniProt P23219); experiment: Inhibition of COX-1-mediated TXB2 production in human platelets preincubated for 20 mins prior A23187 stimulation measured after 15 mins by RIA
[2] = target: COX-1/COX-2 (Homo sapiens) (UniProt P35354+P23219); experiment: Selectivity ratio of IC50 for COX-1-mediated TXB2 production in human platelets to IC50 for COX-2-mediated 6-keto-PGF1alpha production in IL-1beta-induced HUVEC
COX-1/COX-2 (Homo sapiens), sequence (P23219 whole entry, looked up, one chain of several): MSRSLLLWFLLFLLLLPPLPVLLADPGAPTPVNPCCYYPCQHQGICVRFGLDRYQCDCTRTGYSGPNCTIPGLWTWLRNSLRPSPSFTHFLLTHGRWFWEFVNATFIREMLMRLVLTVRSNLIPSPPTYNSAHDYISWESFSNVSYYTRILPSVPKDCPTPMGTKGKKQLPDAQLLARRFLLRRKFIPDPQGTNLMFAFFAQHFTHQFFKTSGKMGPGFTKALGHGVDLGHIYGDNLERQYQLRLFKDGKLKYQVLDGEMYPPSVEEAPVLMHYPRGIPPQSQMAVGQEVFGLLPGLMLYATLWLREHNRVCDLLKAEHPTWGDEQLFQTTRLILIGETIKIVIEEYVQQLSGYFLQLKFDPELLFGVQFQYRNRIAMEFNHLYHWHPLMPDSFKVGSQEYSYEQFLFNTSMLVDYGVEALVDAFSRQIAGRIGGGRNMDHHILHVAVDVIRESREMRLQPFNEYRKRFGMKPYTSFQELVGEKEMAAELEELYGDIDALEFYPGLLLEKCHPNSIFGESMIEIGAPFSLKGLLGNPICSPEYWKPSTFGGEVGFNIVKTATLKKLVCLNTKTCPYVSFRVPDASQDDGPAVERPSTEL

[3] = target: T2, Prostaglandin G/H synthase 2 (Homo sapiens, UniProt P35354); experiment: Inhibition of COX-2-mediated 6-keto-PGF1alpha production in IL-1beta-induced HUVEC preincubated for 20 mins prior A23187 stimulation measured after 15 mins by RIA
T2 sequence (P35354 whole entry): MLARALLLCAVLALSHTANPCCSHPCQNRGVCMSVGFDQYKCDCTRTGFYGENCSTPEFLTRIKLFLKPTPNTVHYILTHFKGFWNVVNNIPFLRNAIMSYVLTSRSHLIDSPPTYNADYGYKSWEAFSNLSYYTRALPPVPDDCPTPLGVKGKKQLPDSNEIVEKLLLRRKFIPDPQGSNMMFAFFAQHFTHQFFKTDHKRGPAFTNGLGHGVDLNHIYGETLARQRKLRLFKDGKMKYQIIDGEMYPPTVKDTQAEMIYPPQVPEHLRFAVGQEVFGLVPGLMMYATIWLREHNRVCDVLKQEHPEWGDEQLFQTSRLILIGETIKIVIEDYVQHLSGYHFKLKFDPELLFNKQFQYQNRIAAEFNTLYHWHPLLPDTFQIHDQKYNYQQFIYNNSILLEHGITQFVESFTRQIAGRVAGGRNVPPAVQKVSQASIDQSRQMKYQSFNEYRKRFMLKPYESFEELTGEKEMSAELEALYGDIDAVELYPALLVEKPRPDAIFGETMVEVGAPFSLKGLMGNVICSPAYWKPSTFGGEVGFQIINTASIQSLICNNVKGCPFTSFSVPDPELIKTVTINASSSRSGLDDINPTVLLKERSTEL

[4] = target: T1, Prostaglandin G/H synthase 1; experiment: Inhibition of COX-1-mediated TXB2 production in human whole blood after 30 mins post A23187 stimulation by RIA
[5] = target: T2, Prostaglandin G/H synthase 2; experiment: Inhibition of COX-2-mediated PGE2 production in LPS-induced human whole blood after 24 hrs by RIA
Summary of the method: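 Heparinized whole blood from healthy adult volunteers mixed with compound in DMSO (0.1–100 µM final; DMSO under 0.1%) and E. coli 0111:B4 LPS (30 µg/mL final), incubated 24 h at 37 °C to induce COX-2; PGE2 synthesis measured; IC50.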

Rattus norvegicus = experiment: Antiinflammatory activity in SPF/VAF Sprague-Dawley rat assessed as inhibition of carrageenan-induced paw oedema at 10 mg/kg, po administered 1 hr prior carrageenan challenge measured after 3 hrs by plethysmometry; type: functional
Summary of the method: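 Male SPF/VAF Sprague-Dawley rats (Crj:CD(SD), 5 weeks, 110–130 g), fasted overnight, given carrageenan intraplantarly in the hind paw. Test compound or vehicle (5% (v/v) Tween 80 in distilled water) dosed orally at 1 mL/100 g body weight 1 h before carrageenan. Foot volume read by water-displacement plethysmometer before and 3 h after injection; percent inhibition relative to vehicle group taken as 0%.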

T1 sequence (P23219 whole entry): as the sequence (P23219 whole entry, looked up, one chain of several) above

Compound	IC50 [1]	Ratio IC50 [2]	IC50 [3]	IC50 [4]	IC50 [5]	inhibition in vivo at 10 mg/kg (Rattus norvegicus)
O=C(O)Cc1c(C(=O)c2cc3c(cn2)CCCC3)[nH]c2cc(Cl)ccc12	> 10000 nM	> 521	19.2 nM			
COc1ccc2[nH]c(C(=O)c3cc(C)ccn3)c(CC(=O)O)c2c1	3050 nM	23.8	128 nM	> 100000 nM	2200 nM	
Cc1ccnc(C(=O)c2[nH]c3cc(Cl)c(F)cc3c2CC(=O)O)c1	65.9 nM	9.73	6.77 nM	7700 nM	100 nM	
CCc1cc(C(=O)c2[nH]c3cc(Cl)ccc3c2CC(=O)O)ncc1Cl	> 10000 nM	> 326	30.7 nM			
CCOc1cnc(C(=O)c2[nH]c3cc(Cl)ccc3c2CC(=O)O)cc1CC	> 10000 nM		598 nM			
CCc1ccc2[nH]c(C(=O)c3cc(C)ccn3)c(CC(=O)O)c2c1	882 nM		15.7 nM	47000 nM	1600 nM	
CCc1ccnc(C(=O)c2[nH]c3ccc(OC(F)(F)F)cc3c2CC(=O)O)c1	> 10000 nM		421 nM	> 100000 nM	5700 nM	
Cc1ccnc(C(=O)c2[nH]c3ccc(C(C)(C)C)cc3c2CC(=O)O)c1	1510 nM		41.5 nM			
Cc1ccnc(C(=O)c2[nH]c3ccc(F)cc3c2CC(=O)O)c1	150 nM	26.4	5.68 nM	21400 nM	150 nM	
Cc1ccnc(C(=O)c2[nH]c3cc(F)ccc3c2CC(=O)O)c1	849 nM	86.5	9.81 nM	33500 nM	155 nM	70%
COc1ccc2c(CC(=O)O)c(C(=O)c3cc(C)ccn3)[nH]c2c1	> 10000 nM	> 78.1	128 nM	> 100000 nM	1900 nM	
CCc1ccc2c(CC(=O)O)c(C(=O)c3cc(C)ccn3)[nH]c2c1	> 10000 nM		414 nM			
Cc1ccnc(C(=O)c2[nH]c3ccc(OC(F)(F)F)cc3c2CC(=O)O)c1	1000 nM		39.6 nM	> 100000 nM	1900 nM	

— ChEMBL document CHEMBL1949501, “Novel acid-type cyclooxygenase-2 inhibitors: Design, synthesis, and structure-activity relationship for anti-inflammatory drug” (Eur J Med Chem, 2012)
